In ChEMBL document CHEMBL1147722, “Discovery of proline sulfonamides as potent and selective hepatitis C virus NS5b polymerase inhibitors. Evidence for a new NS5b polymerase binding site” (J Med Chem, 2006) one finds IC50, Papp and Papp A→B data, which are given here for 19 molecules.

Usually IC50 stands for the concentration that gives 50% inhibition. High values mean weaker potency in that assay, low ones greater potency in that assay.

Bounds are passed on as bounds.

For data set [1], the target named is RNA-directed RNA polymerase (Hepacivirus hominis, UniProt O39930). The experiment in a line: Inhibition of HCV NS5B RNA dependent RNA polymerase.
The target in data set [2] is Human immunodeficiency virus type 1 reverse transcriptase (Human immunodeficiency virus 1, UniProt Q72547). Briefly: Inhibition of HIV reverse transcriptase.
The next data set concerns the target DNA polymerase beta (Homo sapiens, UniProt P06746). Briefly: Inhibition of human polymerase beta.
A further data set has as its target NS3 (Hepatitis C virus, UniProt A3EZJ3). Briefly: Inhibition of HCV helicase. Also noted: species or system Hepacivirus hominis.
For another data set, the system named is Vero. The experiment in a line: Cytotoxicity against Vero cell line. Type of data set: functional, cell-based. Conditions: Chlorocebus sabaeus. The method, boiled down: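 Cytotoxicity read by MTS assay on actively growing cells: Vero cells for line 1, clone A cells for line 2. IC50 was determined in each assay.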
Data set [3] in a line: Permeability at pH 7.4 by PAMPA assay. Type of data set: ADME. The conditions noted are these: read-out: permeability.
A short description of data set [4]: Permeability from apical to basolateral side of the Caco-2 cell. Type of data set: ADME, cell-based. The conditions noted are these: human, read-out: permeability. For orientation: Caco-2 monolayers are a common model of the intestinal barrier.

RNA-directed RNA polymerase, sequence (O39930 whole entry): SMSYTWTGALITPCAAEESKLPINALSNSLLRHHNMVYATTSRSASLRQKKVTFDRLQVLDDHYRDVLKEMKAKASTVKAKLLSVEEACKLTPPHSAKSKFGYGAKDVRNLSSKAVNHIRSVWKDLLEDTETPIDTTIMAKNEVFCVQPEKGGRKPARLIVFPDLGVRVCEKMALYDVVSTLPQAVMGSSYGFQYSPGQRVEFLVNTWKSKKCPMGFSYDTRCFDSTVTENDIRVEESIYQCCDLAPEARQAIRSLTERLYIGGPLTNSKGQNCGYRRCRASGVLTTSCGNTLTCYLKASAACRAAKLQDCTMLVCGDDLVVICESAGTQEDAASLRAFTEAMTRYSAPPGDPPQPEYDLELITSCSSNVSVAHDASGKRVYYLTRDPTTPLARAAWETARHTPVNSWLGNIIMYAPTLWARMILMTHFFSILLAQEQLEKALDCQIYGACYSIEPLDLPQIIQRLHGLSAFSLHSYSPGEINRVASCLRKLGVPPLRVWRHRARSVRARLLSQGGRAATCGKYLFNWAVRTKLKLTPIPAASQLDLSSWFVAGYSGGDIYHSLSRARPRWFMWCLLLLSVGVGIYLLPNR
NS3, sequence (A3EZJ3 whole entry): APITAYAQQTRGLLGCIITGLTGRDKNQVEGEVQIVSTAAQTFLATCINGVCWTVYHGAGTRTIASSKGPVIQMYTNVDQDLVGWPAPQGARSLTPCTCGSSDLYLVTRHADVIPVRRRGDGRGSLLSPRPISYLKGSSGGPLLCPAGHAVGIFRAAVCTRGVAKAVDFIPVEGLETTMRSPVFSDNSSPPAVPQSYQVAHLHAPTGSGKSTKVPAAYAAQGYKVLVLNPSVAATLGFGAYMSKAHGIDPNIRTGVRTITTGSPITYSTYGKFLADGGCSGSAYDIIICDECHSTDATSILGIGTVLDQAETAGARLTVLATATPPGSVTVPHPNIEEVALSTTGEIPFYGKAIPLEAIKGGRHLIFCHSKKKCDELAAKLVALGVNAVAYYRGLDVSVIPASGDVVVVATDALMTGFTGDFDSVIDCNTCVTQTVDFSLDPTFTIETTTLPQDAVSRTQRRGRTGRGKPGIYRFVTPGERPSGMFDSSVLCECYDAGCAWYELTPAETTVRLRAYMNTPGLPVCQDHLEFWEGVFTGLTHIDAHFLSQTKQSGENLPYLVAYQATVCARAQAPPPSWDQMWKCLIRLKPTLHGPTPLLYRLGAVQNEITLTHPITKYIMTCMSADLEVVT

In data set [1], `O=C(O)C1CSCN1S(=O)(=O)c1cc(Cl)cc(Cl)c1O` (single isomer, unassigned; 33) returned an IC50 of 240 nM. Consider `O=C(O)[C@@H]1CCCN1S(=O)(=O)c1cc(Cl)cc(Cl)c1O`, for which inhibition in data set [1] was half-maximal at 770 nM (IC50). Still for that read-out and setting: with `O=C(O)[C@@H]1CCCN1S(=O)(=O)c1cc(Cl)cc(Br)c1O` the figure was 260 nM.

Consider `CC(=O)Nc1cc(C)c(Cl)cc1S(=O)(=O)N1CCC[C@H]1C(=O)O`, for which, in data set [1], the IC50 was over 20000 nM. Same read-out and setting: with `N#C[C@@H]1CCCN1S(=O)(=O)c1cc(Cl)cc(Cl)c1O` the figure was 1400 nM. On the same count and under the same terms, with `O=C(O)[C@@H]1CCCCN1S(=O)(=O)c1cc(Cl)cc(Cl)c1O` the figure was 2000 nM; with `O=C(O)[C@@H]1CCCN1S(=O)(=O)c1cc(F)cc(Cl)c1O`, 2100 nM; with `O=C(O)[C@H]1CCCN1S(=O)(=O)c1cc(Cl)cc(Cl)c1O`, 7900 nM. Same read-out and setting: with `O=C(O)C1CSCN1S(=O)(=O)c1cc(Cl)cc(Cl)c1O` (single isomer, unassigned; 34) the figure was 1700 nM; with `O=C(O)[C@@H]1CCCN1S(=O)(=O)c1cc(Cl)cc(Cl)c1`, over 20000 nM. As to `Cc1cc(S(=O)(=O)N2CCC[C@H]2C(=O)O)c(N)cc1Cl`, the values for the IC50 (in data set [2]; against DNA polymerase beta; on NS3) were over 100000 nM, over 100000 nM and over 75000 nM, respectively. On to `Cc1cc(N)c(S(=O)(=O)N2CCC[C@H]2C(=O)O)cc1Cl`, for which, in data set [1], the IC50 turned out to be 5950 nM. In data set [1], `Nc1ccccc1S(=O)(=O)N1CCC[C@H]1C(=O)O` returned an IC50 of over 20000 nM.

`Cc1cc(NC(=O)c2ccccc2)c(S(=O)(=O)N2CCC[C@H]2C(=O)O)cc1Cl`: the IC50 in data set [1] is over 20000 nM. In the case of `O=S(=O)(c1cc(Cl)cc(Cl)c1O)N1CCCC1`, half-maximal inhibition in data set [1] (IC50) was put at 4800 nM. Turning to `O=C(O)[C@@H]1CCCN1S(=O)(=O)c1cc(Cl)c(Cl)c(Cl)c1O`, the IC50 is over 100000 nM with Vero and 80 nM in data set [1]. Besides, the Papp in data set [3] was 0.02 ×10⁻⁶ cm/s. Moreover, the Papp A→B in data set [4] was 0.4 ×10⁻⁶ cm/s. Turning to `O=S(=O)(c1cc(Cl)cc(Cl)c1O)N1CCC[C@H]1c1nn[nH]n1`, in data set [1], the midpoint of inhibition, the IC50, lay at 560 nM. For `O=C(O)[C@H]1CCCCN1S(=O)(=O)c1cc(Cl)cc(Cl)c1O`, 7100 nM corresponded to half-maximal inhibition in data set [1] (IC50).

In the case of `COC(=O)[C@@H]1CCCN1S(=O)(=O)c1cc(Cl)cc(Cl)c1O`, in data set [1], the IC50 is over 20000 nM.
